# SDO1 yeast rescue: restores growth of sdo1-depleted yeast | S. cerevisiae sdo1-depleted JHY4D growth rescue, OD600 30 h; stronger effect = higher value; pdr5 snq2 efflux-pump mutant strain | z-score at 10 µM | actives 0.21% (n = 140,000);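 active = z-score above 3 at both the 24 hr and the 30 hr optical density reads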;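 also: z-score against mean and SD of all compound wells on the same plate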
# RAM inhibit: blocks the yeast RAM network | S. cerevisiae dse1pr::URA3 reporter, 5-FOA growth OD615, 2 d; analog-sensitive cbk1-as2 kinase mutant strain | inhibition, % at 50 µM | actives 1.8% (n = 190,000) | AID 868;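 active = inhibition above a set limit, 3 SD over mean compound inhibition, cut at about 8.4% in these data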;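 also: 0% = DMSO-only wells with no growth and 100% = 10 µM 1-NA-PP1 full growth; inhibition rescues growth on 5-FOA so higher OD means more RAM inhibition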
# BB579 growth dn: yeast BB579 growth reduction in restrictive medium; S. cerevisiae BB579 growth, OD615, 48 h; inhibition, % at 10 µM; actives 0.51% (n = 140,000); AID 804;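 active = inhibition above a set limit, 3 SD over the mean compound inhibition, cut at about 44% in these data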
#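 System: Saccharomyces cerevisiae DeaD strain BB579, replicative lifespan model yeast. Buffer or medium: restrictive glucose-based CSMM-D medium. Doses: one dose, 10 µM compound with 0.25% DMSO. Timing: 4 h preincubation and 48 h exposure at 30 °C. Detection: turbidity as optical density at 615 nm. Benchmarks: amphotericin B 10 µg/mL, positive.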
# Yeast lifespan up: yeast lifespan extension | S. cerevisiae growth with nicotinamide, OD615; deaD strain in restrictive glucose medium | inhibition of the nicotinamide effect, % at 10 µM | actives 0.68% (n = 130,000);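 active = inhibition above a set limit, placed 3 SD over the median of all compounds, cut at about 26% in these data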;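 also: 0% = nicotinamide-treated wells and 100% = cells grown without nicotinamide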
#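 assay system = DeaD-strain S. cerevisiae | buffer or medium = restrictive glucose medium | reagent = 1.5 mM nicotinamide | compound = 10 µM single point, 0.25% DMSO | incubation = 48 h compound exposure at 30 °C, humidified | signal = OD615 measurement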
# * marks the source's active call; other numbers are inactive results; nt = no result shown. An excerpt weighted towards active compounds, which were near 2.7% of everything screened.
SMILES,SDO1 yeast rescue,RAM inhibit,BB579 growth dn,Yeast lifespan up
O=C1CCCN1CCC1CCCCN1Cc1nc(-c2cnccn2)no1 (stereo not drawn),nt,1,nt,nt
CCOCCCNC(=S)N1CCC(C(=O)c2ccc3c(c2)OCCO3)CC1,nt,2,nt,nt
O=C(O)[C@H](Cc1ccccc1)NC(=O)C(c1ccccc1)(c1ccccc1)c1ccccc1,nt,6,nt,nt
O=C(COc1c(Br)cc(Br)c2cccnc12)N1CCc2ccccc2C1,-2.5,1,99*,-15
CCCN1Cc2cccc(C(=O)N3CCN(c4ccc(OC)cc4)CC3)c2C1=O,nt,1,nt,nt
CCCCCCCN1N=C(C)C(C(=O)c2ccccc2)C1=O (stereo not drawn),0.68,-2,26,-27
CC(C)CC(NC(=O)COc1ccccc1)C(=O)O (stereo not drawn),0.17,0,-2,-22
CCOC(=O)c1c(-c2cccs2)csc1N,nt,0,nt,nt
Cc1ccc(C(C2=C(O)CC(C)(C)CC2=O)C2C(=O)CC(C)(C)CC2=O)o1 (stereo not drawn),-0.36,-1,-12,44*
O=C(CCN1c2ccccc2Sc2ccccc21)Oc1ccccc1,-0.18,8,-32,0
COCCn1c(SCC(=O)Nc2sc(C)c(C)c2C#N)nnc1-c1ccc(OC)cc1,-1.1,-1,-21,-15
Cc1cc2nc(C)n3c4ccccc4nc3n2n1,-0.53,2,86*,-15
CCCC(=Nc1ccc(N)cc1)C1=C(O)C(C(=O)OC)C(C)(C)CC1=O (stereo not drawn),0.59,1,-4,44*
Cc1cc(/C=C2/C(=O)NN(c3ccccc3)C2=O)c(C)n1-c1ccc(O)cc1,0.09,9.9*,-3,8
CCOc1ccc(C(=O)NC(=S)Nc2cccc(NC(=O)c3ccco3)c2)cc1[N+](=O)[O-],-0.47,8.8*,-22,8
Cn1c(/C=C(\C#N)C(N)=S)ccc1-c1ccc(Br)cc1,nt,9.6*,nt,nt
Cc1ccc(C(=O)OCC(=O)NCc2ccco2)cc1,-0.14,2,-29,56*
O=C(CSc1cccc[n+]1[O-])c1cc2ccccc2o1,1.1,-1,99*,-10
CCOC(=O)CS(=O)(=O)c1nc(-c2ccccc2)cc(C(F)(F)F)n1,-1.5,-2,-45,nt
Cc1ccc(N/N=C(\C#N)C(N)=S)c(C)c1,-2,-1,95*,-4
O=C(/C=C/c1cccs1)Nc1scc(-c2ccccc2)c1C(=O)O,nt,1,nt,nt
O=[N+]([O-])c1cc(S(=O)(=O)N2CCCC2)ccc1NCCc1ccccc1,-1.5,9.7*,-13,4
CCOC(=O)C1CCN(c2ccc([N+](=O)[O-])c(C(C)=O)c2)CC1,nt,2,nt,nt
Cc1ccc(S(=O)(=O)N2CCC(C(=O)NCCc3ccc(S(N)(=O)=O)cc3)CC2)cc1,0.2,8.9*,-31,-14
Cc1c(-c2cccc(Cl)c2)nc2ccccc2c1C(=O)OC/C(O)=C(\C#N)c1nc2ccccc2[nH]1,nt,11*,nt,nt
SMILES,SDO1 yeast rescue,RAM inhibit,BB579 growth dn,Yeast lifespan up
O=C(Nc1cccc2ncccc12)C(c1ccccc1)c1ccccc1,nt,2,nt,nt
O=C(N/N=C/c1ccccc1[N+](=O)[O-])C(=O)N1CCCC1,nt,0,nt,nt
CCOc1ccc(Nc2nc(Nc3ccc(O)cc3)nc(C)c2[N+](=O)[O-])cc1,nt,3,nt,nt
Cc1cc(Cl)ccc1OC(C)C(=O)Nc1ccccc1N1CCOCC1 (stereo not drawn),-0.4,9.5*,-19,-7
Cc1ccc(-n2nc3c(c2NC(=O)c2ccc4c(c2)OCO4)CS(=O)C3)cc1 (stereo not drawn),-0.23,2,-25,-1
Cc1ccccc1OCC(=O)N1N=C(C(F)(F)F)CC1(O)C(C)(C)C (stereo not drawn),-0.6,9.2*,-12,nt
COc1ccc(C(C(=O)OC(C)CN(C)C)c2ccccc2)cc1 (stereo not drawn),1.2,1,-21,-3
O=C(N1CCN(c2ccccc2)CC1)C(F)(F)C(F)F,0.12,0,-50,-8
COCCNCCCCOc1c(Cl)cc(C)cc1Br,0.51,0,1,-18
Cc1ccc(C(=O)CC(=O)c2cc(Cl)ccc2O)cc1,-2.5,10*,-67,-12
Oc1c(Cl)cc(Cl)cc1C=Nc1ccccc1N1CCCC1,-0.47,0,-25,28*
CCCCOc1cccc(C2(C(=O)O)CCCC2)c1,-0.82,-1,-7,28*
Nc1ccc(C(=O)OCC(=O)Nc2ccc3c(c2)OCO3)cc1[N+](=O)[O-],0.03,5,98*,-1
CCOC(=O)CSc1nc2ccc(NC(=O)CSc3nnnn3Cc3ccccc3)cc2s1,-1.2,9.5*,-40,nt
CC/C(=N/Nc1cccc(Cl)c1)c1cnnc(SC)n1,-0.71,9.0*,-51,3
Cc1ccc2oc(=O)c3cc(C(=O)Nc4cc(-c5cccc(F)c5)no4)sc3c2c1,-0.51,2,-38,5
Cc1ccc(N/C=C/C(=O)c2sc(-c3ccccc3)nc2C)cc1,-0.57,9.0*,-32,-3
CCCCCCCCCCCCCCCC[n+]1cccc(C(=O)N(CC)CC)c1,-1.6,-2,101*,-14
CCCCC(c1nnnn1CC1CCCO1)N1CCN(c2nc3ccccc3s2)CC1 (stereo not drawn),-1.4,2,-36,73*
CCOC(=O)CS(=O)(=O)c1ccc(O)cc1,nt,5,nt,nt
NC(=O)c1ccc(NC(=O)COC(=O)c2ccccc2Nc2ccccc2)cc1,nt,6,nt,nt
CCCCn1c(/N=C/c2c[nH]c3ccccc23)nc2ccccc21,-2,-2,44*,-19
COc1ccc(OC)c(NC(=O)CNC(=O)c2ccc([N+](=O)[O-])cc2)c1,nt,4,nt,nt
CCn1c(SCc2cccc(C(F)(F)F)c2)nnc1-c1ccco1,-0.11,9.6*,-12,-5
COc1cc(/C=N/NC(=O)c2ccc(CSc3nc4ccccc4[nH]3)cc2)ccc1O,nt,0,nt,nt
SMILES,SDO1 yeast rescue,RAM inhibit,BB579 growth dn,Yeast lifespan up
COC(=O)C1=C(N)OC2=C(C(=O)CC(C)(C)C2)C1c1cccs1 (stereo not drawn),-0.07,4,-49,35*
COc1ccc(CCNc2ccc(S(=O)(=O)N3CCCC3)cc2[N+](=O)[O-])cc1,0.57,11*,-24,0
COc1cc2c(cc1NC(=O)C(C)OC(=O)c1ccc(S(=O)(=O)Nc3ccccc3Cl)cc1)oc1ccccc12 (stereo not drawn),nt,11*,nt,nt
O=C(/C=C/c1cccc([N+](=O)[O-])c1)Nc1ccc(NC(=O)c2cccs2)cc1,0.63,1,-33,-3
O=C1OC(c2ccc(Br)cc2)=N/C1=C\c1ccco1,nt,2,nt,nt
COCCNC(=O)/C(C#N)=C/c1ccc(-c2ccc(S(=O)(=O)N3CCOCC3)cc2)o1,-0.15,3,-6,11
